Assay results collected from several papers.
Each line is one published result; the experiments were not run side by side.

Compound | tested on | assay | test system | conditions | quantity | result
CC(=O)c1ccc2c(c1)N(CCCN(C)C)c1ccccc1S2 | CEM-SS | cell growth or viability, XTT | – | 6 days | CC50 | 18 µM
O=[N+]([O-])c1ccc(-c2nc3cccc(O)c3[nH]2)o1 | CEM-SS | cell growth or viability, resazurin | – | 72 h | CC50 | 90 µM
CCCC(=O)Nc1cccc(NC(=O)c2ccccc2Br)c1 | – | chemical stability | mouse, plasma | 5 µM, 5 h, pH 7.4 | compound remaining | 2%
Nc1ccn([C@@H]2CS[C@H](CO)O2)c(=O)n1 | HepG2.2.15 | cell growth or viability, MTT | – | 6 days | CC50 | > 1000 µM
Nc1nc(-c2ccc(NC(=O)Nc3ccc(-c4c[nH]c(N)n4)c(F)c3)cc2F)c[nH]1 | – | metabolic stability | human, liver microsomes | 5 µM, 1 h, pH 7.4 | compound remaining | > 80%
CCC(=O)C[C@H](O)C[C@@H](C)C[C@H](NC(=O)[C@@H]1C[C@H](C)CN1C(=O)/C=C/[C@@H](C)CC)C(=O)N[C@H](C(=O)NC(C)(C)C(=O)N[C@@H](CC(C)C)C(=O)N[C@@H](CC(C)C)C(=O)NC(C)(C)C(=O)NC(C)(C)C(=O)NCCC(=O)N[C@@H](C)CN(C)C)[C@H](O)C(C)C | L6 | cell growth or viability, resazurin | – | 68 h | IC50 | 0.259 µM
COc1cccc2c1C(=O)c1c(O)c3c(c(O)c1C2=O)C[C@@](O)(C(=O)CO)C[C@@H]3O[C@H]1C[C@H](N)[C@H](O)[C@H](C)O1 | COLO 205 | cell growth or viability, MTT | – | 48 h | IC50 | 0.5 µM
N=C(N)c1ccc(OCCCCCOc2ccc(C(=N)N)cc2)cc1 | L6 | cell growth or viability, resazurin | – | 70 h | IC50 | 7.6 µM
Oc1c(-n2ccnn2)cnn1-c1cc(N2CCOCC2)ncn1 | – | – | female monkey, plasma | intravenous, 1 mg/kg | clearance | 11.7 mL/min/kg
O=C(CCCO)N1N=C(c2c(-c3ccc(Cl)cc3)c3ccccc3[nH]c2=O)CC1c1ccc(Cl)cc1 (stereo not drawn) | – | metabolic stability | human, liver microsomes | 1 µM, 10 min, pH 7.4 | compound remaining | 52%
C=C(C)[C@H](CC=C(C)C)Cc1c(O)cc(O)c2c1O[C@H](c1ccccc1O)CC2=O | COLO 205 | cell growth or viability, MTT | – | 48 h | IC50 | 28.1 µM
Nc1nc(-c2cc(F)cc(NC(=O)Nc3cc(F)cc(-c4c[nH]c(N)n4)c3)c2)c[nH]1 | – | metabolic stability | human, liver microsomes | 5 µM, 1 h, pH 7.4 | compound remaining | > 80%
